# Tested on: U2OS
# Experiment: Multiplex assay against U2OS
# Type: toxicity, cell-based
# Settings: human
# Summary of the method: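 Cells were classed with CellPathfinder machine-learning gating, first as Hoechst high-intensity objects or normal cells, then (normal cells) as healthy, pyknosed or fragmented nuclei, and finally (pyknosed cells) as mitotic or apoptotic. Staining of live cells at seeding used Hoechst33342, BioTracker Green Microtubule Cytoskeleton Dye, MitoTracker Red and Annexin V Alexa Fluor 680, with imaging on a CQ1 microscope at 37°C and 5% CO2 after compound addition. Tubulin, mitochondrial-mass and membrane-permeability phenotypes are per cents of healthy-nucleus cells.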
# [1] = 12 h, 1 µM, compound concentration 1 uM, replicate 1
# [2] = 12 h, 1 µM, compound concentration 1 uM, replicate 2
# [3] = 12 h, 10 µM, compound concentration 10 uM, replicate 1
# [4] = 12 h, 10 µM, compound concentration 10 uM, replicate 2
# [5] = 24 h, 1 µM, compound concentration 1 uM, replicate 1
# [6] = 24 h, 1 µM, compound concentration 1 uM, replicate 2
# [7] = 24 h, 10 µM, compound concentration 10 uM, replicate 1
# [8] = 24 h, 10 µM, compound concentration 10 uM, replicate 2
# [9] = 48 h, 1 µM, compound concentration 1 uM, replicate 1
# [10] = 48 h, 1 µM, compound concentration 1 uM, replicate 2
# [11] = 48 h, 10 µM, compound concentration 10 uM, replicate 1
# [12] = 48 h, 10 µM, compound concentration 10 uM, replicate 2
compound,measurement,setting,value
O=C(Nc1ccc(Cl)cc1)Nc1cccc(-c2cccc(N3CCCC3)n2)c1,Population Apoptotic (%),[1],44%
same,Population Fragmented Nuclei (%),[1],11%
same,Population Healthy Nuclei (%),[1],79%
same,Population Hoechst High Intensity Objects (%),[1],10%
same,Population Membrane Permeable-Phenotype (%),[1],7%
same,Population Mitochondria Different-Phenotype (%),[1],7%
same,Population Mitotic Cells (%),[1],55%
same,Population Normal (%),[1],89%
same,Population Pyknosed Nuclei (%),[1],9%
same,Population Tubulin-Different-Phenotype (%),[1],7%
same,Total Cell Count,[1],158
same,Population Apoptotic (%),[2],25%
same,Population Fragmented Nuclei (%),[2],17%
same,Population Healthy Nuclei (%),[2],76%
same,Population Hoechst High Intensity Objects (%),[2],7%
same,Population Membrane Permeable-Phenotype (%),[2],10%
same,Population Mitochondria Different-Phenotype (%),[2],8%
same,Population Mitotic Cells (%),[2],75%
same,Population Normal (%),[2],92%
same,Population Pyknosed Nuclei (%),[2],6%
same,Population Tubulin-Different-Phenotype (%),[2],12%
same,Total Cell Count,[2],83
same,Population Apoptotic (%),[3],58%
same,Population Fragmented Nuclei (%),[3],10%
same,Population Healthy Nuclei (%),[3],65%
same,Population Hoechst High Intensity Objects (%),[3],10%
same,Population Membrane Permeable-Phenotype (%),[3],80%
same,Population Mitochondria Different-Phenotype (%),[3],12%
same,Population Mitotic Cells (%),[3],41%
same,Population Normal (%),[3],89%
same,Population Pyknosed Nuclei (%),[3],24%
same,Population Tubulin-Different-Phenotype (%),[3],82%
same,Total Cell Count,[3],109
same,Population Apoptotic (%),[4],72%
same,Population Fragmented Nuclei (%),[4],3%
same,Population Healthy Nuclei (%),[4],78%
same,Population Hoechst High Intensity Objects (%),[4],7%
same,Population Membrane Permeable-Phenotype (%),[4],69%
same,Population Mitochondria Different-Phenotype (%),[4],7%
same,Population Mitotic Cells (%),[4],27%
same,Population Normal (%),[4],92%
same,Population Pyknosed Nuclei (%),[4],17%
same,Population Tubulin-Different-Phenotype (%),[4],74%
same,Total Cell Count,[4],69
same,Population Apoptotic (%),[5],41%
same,Population Fragmented Nuclei (%),[5],6%
same,Population Healthy Nuclei (%),[5],83%
same,Population Membrane Permeable-Phenotype (%),[5],5%
same,Population Mitotic Cells (%),[5],58%
same,Population Pyknosed Nuclei (%),[5],9%
same,Population Tubulin-Different-Phenotype (%),[5],3%
same,Population Apoptotic (%),[6],20%
same,Population Fragmented Nuclei (%),[6],18%
same,Population Healthy Nuclei (%),[6],75%
same,Population Hoechst High Intensity Objects (%),[6],6%
same,Population Membrane Permeable-Phenotype (%),[6],7%
same,Population Mitochondria Different-Phenotype (%),[6],3%
same,Population Mitotic Cells (%),[6],80%
same,Population Normal (%),[6],93%
same,Population Pyknosed Nuclei (%),[6],6%
same,Population Tubulin-Different-Phenotype (%),[6],12%
same,Total Cell Count,[6],94
same,Population Apoptotic (%),[7],83%
same,Population Fragmented Nuclei (%),[7],17%
same,Population Healthy Nuclei (%),[7],54%
same,Population Hoechst High Intensity Objects (%),[7],21%
same,Population Membrane Permeable-Phenotype (%),[7],53%
same,Population Mitochondria Different-Phenotype (%),[7],13%
same,Population Mitotic Cells (%),[7],16%
same,Population Normal (%),[7],78%
same,Population Pyknosed Nuclei (%),[7],28%
same,Population Tubulin-Different-Phenotype (%),[7],61%
same,Total Cell Count,[7],131
same,Population Apoptotic (%),[8],72%
same,Population Fragmented Nuclei (%),[8],13%
same,Population Hoechst High Intensity Objects (%),[8],25%
same,Population Membrane Permeable-Phenotype (%),[8],46%
same,Population Mitochondria Different-Phenotype (%),[8],15%
same,Population Mitotic Cells (%),[8],27%
same,Population Normal (%),[8],74%
same,Population Pyknosed Nuclei (%),[8],31%
same,Population Tubulin-Different-Phenotype (%),[8],46%
same,Total Cell Count,[8],81
same,Population Apoptotic (%),[9],30%
same,Population Fragmented Nuclei (%),[9],4%
same,Population Healthy Nuclei (%),[9],88%
same,Population Hoechst High Intensity Objects (%),[9],6%
same,Population Membrane Permeable-Phenotype (%),[9],1%
same,Population Mitochondria Different-Phenotype (%),[9],5%
same,Population Mitotic Cells (%),[9],69%
same,Population Normal (%),[9],93%
same,Population Pyknosed Nuclei (%),[9],6%
same,Population Tubulin-Different-Phenotype (%),[9],2%
same,Total Cell Count,[9],245
same,Population Apoptotic (%),[10],50%
same,Population Fragmented Nuclei (%),[10],8%
same,Population Healthy Nuclei (%),[10],83%
same,Population Hoechst High Intensity Objects (%),[10],5%
same,Population Membrane Permeable-Phenotype (%),[10],4%
same,Population Mitochondria Different-Phenotype (%),[10],9%
same,Population Mitotic Cells (%),[10],50%
same,Population Normal (%),[10],94%
same,Population Pyknosed Nuclei (%),[10],7%
same,Population Tubulin-Different-Phenotype (%),[10],12%
same,Total Cell Count,[10],110
same,Population Apoptotic (%),[11],91%
same,Population Fragmented Nuclei (%),[11],21%
same,Population Healthy Nuclei (%),[11],33%
same,Population Hoechst High Intensity Objects (%),[11],31%
same,Population Membrane Permeable-Phenotype (%),[11],31%
same,Population Mitochondria Different-Phenotype (%),[11],29%
same,Population Mitotic Cells (%),[11],8%
same,Population Normal (%),[11],68%
same,Population Pyknosed Nuclei (%),[11],44%
same,Population Tubulin-Different-Phenotype (%),[11],33%
same,Total Cell Count,[11],221
same,Population Apoptotic (%),[12],87%
same,Population Fragmented Nuclei (%),[12],19%
same,Population Healthy Nuclei (%),[12],26%
same,Population Hoechst High Intensity Objects (%),[12],39%
same,Population Membrane Permeable-Phenotype (%),[12],40%
same,Population Mitochondria Different-Phenotype (%),[12],25%
same,Population Mitotic Cells (%),[12],12%
same,Population Normal (%),[12],60%
same,Population Pyknosed Nuclei (%),[12],53%
same,Population Tubulin-Different-Phenotype (%),[12],48%
same,Total Cell Count,[12],108

# Source: ChEMBL document CHEMBL4689842, “EUbOPEN Chemogenomics Library wave 1” (2021)
